Screening results: PubChem BioAssay, several laboratories
697 NFkB inh – inhibitors of PMA/ionomycin-induced NF-kB reporter, 697 cells, primary screen, B-cell NF-kB inhibitor project, cell-based, luminescence, uHTS | 697 B-cell NF-kB luciferase reporter, 16 h | inhibition, % at 4 µM | 330,000 compounds, 0.33% hits | AID 435022, 2010; in the data active = inhibition above about 35%
Mdm2-MdmX inh – inhibitors of human Mdm2-MdmX association, primary screen, cell-based, luminescence, split luciferase, SaOS-2, uHTS; Protein Mdm4 (Homo sapiens) + E3 ubiquitin-protein ligase Mdm2 (Homo sapiens), …; SaOS-2 split-luciferase Mdm2/MdmX complementation; inhibition, % at 8 µM; 330,000 compounds, 3% hits;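 active = inhibition of at least 50% at 8 µM in the primary screen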
Target sequence (O15151 whole entry, looked up): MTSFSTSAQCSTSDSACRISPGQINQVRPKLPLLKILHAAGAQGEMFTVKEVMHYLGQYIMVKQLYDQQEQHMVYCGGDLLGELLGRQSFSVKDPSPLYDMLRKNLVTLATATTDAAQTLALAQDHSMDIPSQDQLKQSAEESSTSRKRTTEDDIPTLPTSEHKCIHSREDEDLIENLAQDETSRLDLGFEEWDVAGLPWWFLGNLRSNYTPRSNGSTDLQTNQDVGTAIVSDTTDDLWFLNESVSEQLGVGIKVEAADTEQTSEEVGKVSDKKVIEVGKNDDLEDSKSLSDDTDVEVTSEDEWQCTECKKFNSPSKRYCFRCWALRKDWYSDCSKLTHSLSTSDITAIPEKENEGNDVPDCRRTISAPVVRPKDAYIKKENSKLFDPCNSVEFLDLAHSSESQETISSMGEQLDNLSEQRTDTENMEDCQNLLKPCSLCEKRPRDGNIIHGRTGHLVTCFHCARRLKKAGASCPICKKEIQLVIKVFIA
Target sequence (Q00987 whole entry, looked up): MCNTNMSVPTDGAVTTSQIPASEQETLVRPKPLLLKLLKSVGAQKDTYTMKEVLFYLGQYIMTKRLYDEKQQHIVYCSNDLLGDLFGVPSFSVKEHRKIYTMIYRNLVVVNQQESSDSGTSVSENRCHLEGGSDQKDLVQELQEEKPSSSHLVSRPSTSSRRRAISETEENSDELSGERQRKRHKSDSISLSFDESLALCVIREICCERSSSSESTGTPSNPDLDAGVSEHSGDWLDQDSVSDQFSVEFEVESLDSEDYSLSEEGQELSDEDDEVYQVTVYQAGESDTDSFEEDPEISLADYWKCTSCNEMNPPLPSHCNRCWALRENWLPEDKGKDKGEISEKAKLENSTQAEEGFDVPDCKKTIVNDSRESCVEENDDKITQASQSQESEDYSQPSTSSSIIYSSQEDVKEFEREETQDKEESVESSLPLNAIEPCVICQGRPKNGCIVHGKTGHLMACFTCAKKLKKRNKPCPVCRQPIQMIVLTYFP
aSyn 5UTR inh – MLPCN primary screen, SNCA 5' untranslated region; AID 1813, 2009; 300,000 compounds, 0.82% hits; inhibition, % (tested at 7.5 µM); alpha-synuclein 5'UTR reporter, inhibitor activity; in the data active = inhibition above about 60%;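 note: H4 neuroglioblastoma cells stably carrying SNCA 5'UTR luciferase fusion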
IMP-1 inhibitor – IMP-1 metallo-beta-lactamase inhibitors, primary screen, biochemical, epi-absorbance readout, Pseudomonas aeruginosa enzyme; AID 1556, 2009; inhibition, % at 5.6 µM; metallo-beta-lactamase IMP-1 (Pseudomonas aeruginosa); 290,000 compounds, 0.45% hits; purified IMP-1, nitrocefin hydrolysis, epi-absorbance fluorescence;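 active = inhibition above the mean plus 3 SD of all compounds in the same screening run, cut at about 4.5% in these data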
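System: purified recombinant IMP-1 beta-lactamase. Medium: Zinc- and detergent-supplemented HEPES buffer, pH 7.1. Compound: one 5.6 µM dose […]. Schedule: 15 min preincubation plus 25 min reaction at 25 °C. Technique: Epi-absorbance fluorescence, 480 nm excitation, 530 nm emission.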
VIM-2 inhibitor – VIM-2 metallo-beta-lactamase inhibitors, primary screen, biochemical, epi-absorbance readout, Pseudomonas aeruginosa enzyme; purified VIM-2, nitrocefin hydrolysis, epi-absorbance fluorescence; inhibition, % at 5.6 µM; 290,000 compounds, 0.89% hits; AID 1527, 2009;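 active = inhibition above the mean of all tested compounds plus 3 SD, cutoff set per screening run, cut at about 7.5% in these data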;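 note: red hydrolysis product quenches plate fluorescence so inhibitors raise well fluorescence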
Jurkat NFkB inh – inhibitors of induced NF-kB luciferase reporter, primary screen, TCR NF-kB activation inhibitor project, cell-based, luminescence, uHTS | inhibition, % at 4 µM | 330,000 compounds, 0.53% hits | Jurkat, PMA/ionomycin-induced NF-kB luciferase reporter; in the data active = inhibition above about 50%
Mdm2 MdmX conf – Mdm2-MdmX complex disruptors, retested hits, confirmation, luminescence, single concentration; 10,000 compounds, 55% hits; Mdm2-MdmX binding, luminescent assay; AID 489028, 2010; shares compounds with Mdm2-MdmX inh; inhibition, % at 8 µM; in the data active = inhibition above about 40%
Full FLuc ctr – full-length luciferase signal inhibition, confirmation, counter-screen for Mdm2/MdmX interaction inhibitor project, cell-based, single concentration, SaOS-2; SaOS-2 full-length luciferase counterscreen, luminescence; shares compounds with Mdm2-MdmX inh; 6,200 compounds, 77% hits; inhibition, % at 8 µM;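 active = mean inhibition at 8 µM reaching about 37%, which flags the compound as non-specific, limit read from the data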;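 note: p53-null SaOS-2 cells with luciferase driven by a doxycycline-inducible promoter; compound on cells about two nights before reading with doxycycline added after day one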
Each line names hits and unclear results; the compound was inactive in the other large screens (follow-up assays come after a bar, where shown); ! = not active in a repeat. Compounds with a hit are over-represented: about 4.7% of the library has one in this group of screens.

C/C(=N\NC(=O)COc1ccccc1-c1ccccc1)c1ccccn1	Mdm2-MdmX inh 86, aSyn 5UTR inh 114 | Mdm2 MdmX conf 72 | Full FLuc ctr 51
Cc1ccc2nc(NS(=O)(=O)c3cn(C)nc3C)sc2c1	none
CCN1C[C@@H]2[C@@H]3C(=O)N(C)C(=O)[C@@H]3[C@](Cc3ccccc3)(C(=O)OC)N2C1=NC1CCCCC1	none (no result: aSyn 5UTR inh, IMP-1 inhibitor, VIM-2 inhibitor, Jurkat NFkB inh)
O=C(NCC1CCCN(C(=O)Cc2ccccc2Cl)C1)c1ccc(F)cc1 (configuration not stated)	none
Cn1c(=O)c(/C(N)=N/OC(=O)c2ccccc2)cn(-c2ccccc2)c1=O	Mdm2-MdmX inh 58 | Mdm2 MdmX conf inactive
C/C(=N\NC(=O)COc1ccccc1-c1ccccc1)c1ccc(O)cc1O	Mdm2-MdmX inh 64 | Mdm2 MdmX conf 47 | Full FLuc ctr 37
O=C(CN1C(=O)COc2ccccc21)Nc1ccc(N2CCOCC2)cc1	none
NC1=NC[C@H](c2ccccc2)N1CCCCC1CCCCC1	Mdm2-MdmX inh 51 (no result: IMP-1 inhibitor, VIM-2 inhibitor) | Mdm2 MdmX conf inactive
CCN(CC)CCNC(=O)c1ccc(NC(=O)c2ccc(Cl)c(S(=O)(=O)N3CCCCCC3)c2)cc1	Mdm2-MdmX inh 94 | Mdm2 MdmX conf inactive
NC1=NC(=Nc2ccccc2)c2ccccc21	none
COc1ccc(NC(=O)CSc2nc(C)c3c(c2C#N)CCCC3)cc1	none
COCCn1c(C)cc(C(=O)CSc2nnc(C)s2)c1C	Mdm2-MdmX inh 52, aSyn 5UTR inh 100 | Mdm2 MdmX conf 62 | Full FLuc ctr 48
CN1CCN(C(=O)CCS(=O)(=O)c2cc3c(cc2Cl)NC(=O)CO3)CC1	none
COc1ccc(S(=O)(=O)Nc2ccccc2C(=O)Nc2nc(-c3ccc(F)cc3)cs2)cc1OC	Mdm2-MdmX inh 74 | Mdm2 MdmX conf 66 | Full FLuc ctr 63
C=CCNc1nc(N)c([N+](=O)[O-])c(Nc2ccccc2OC)n1	Mdm2-MdmX inh 59, aSyn 5UTR inh inconclusive | Mdm2 MdmX conf inactive
COc1ccccc1NS(=O)(=O)c1cccc(N=C2N=C(N)c3ccccc32)c1	Mdm2-MdmX inh 51 | Mdm2 MdmX conf inactive
O=C(Nc1ccc(F)c(F)c1)C1CCCN(S(=O)(=O)c2cnc[nH]2)C1 (configuration not stated)	none
O=C(c1cccc(S(=O)(=O)N2CCOCC2)c1)N1CCCCCC1	none
CCN1CCN(Cc2ccc(NC(=O)c3ccc(C)c(NC(=O)N4CCNC4=O)c3)cc2C(F)(F)F)CC1	Mdm2-MdmX inh 59, aSyn 5UTR inh 66! | Mdm2 MdmX conf 40! | Full FLuc ctr 83
CN=c1scc(-c2ccccc2Br)n1/N=C/c1ccc[nH]1	Mdm2-MdmX inh 60, aSyn 5UTR inh 64 | Mdm2 MdmX conf 69 | Full FLuc ctr 143
CC(C)n1c(SCC(=O)Nc2nc3c(s2)CCCC3)nc2c1c(=O)n(C)c(=O)n2C	Mdm2-MdmX inh 60 | Mdm2 MdmX conf inactive | Full FLuc ctr 40
O=C(CSc1nc2ccccc2s1)N1CCCCC1	none
CC1(C)Cc2c(c(N3CCOCC3)nc3sc4c(NCc5ccccc5)nnnc4c23)CS1	Mdm2-MdmX inh 94, aSyn 5UTR inh 68 | Mdm2 MdmX conf inactive
c1ccc2sc(N3CCOCC3)nc2c1	none
O=C(Cc1ccccn1)c1ccc(F)cc1	none (no result: IMP-1 inhibitor, VIM-2 inhibitor)
N/C(=N\OC(=O)c1cccc(Cn2cc(C(F)(F)F)ccc2=O)c1)c1ccccc1	Mdm2-MdmX inh 68 | Mdm2 MdmX conf inactive
Cc1cc(=O)oc2c(CN(C)Cc3ccccc3)c(O)ccc12	none
Cc1cc(C)cc(NC(=O)NCC2CCN(Cc3cc(C)ccc3C)CC2)c1	Mdm2-MdmX inh 50 | Mdm2 MdmX conf inactive
Oc1ccc(Br)cc1-c1nc2cnccn2c1NC1CCCC1	Mdm2-MdmX inh 79 | Mdm2 MdmX conf 57 | Full FLuc ctr inactive
C=CC(=O)N=c1sc2ccccc2n1-c1ccccc1	Mdm2-MdmX inh 82, aSyn 5UTR inh 70 | Mdm2 MdmX conf 80 | Full FLuc ctr 37
COc1ccc(-n2c(CCc3ccccc3)n[nH]c2=S)cc1	none
CC1(C)CC2CC(C)(CN2C(=O)c2cc(-c3ccccc3O)on2)C1 (configuration not stated)	Mdm2-MdmX inh 64 | Mdm2 MdmX conf inactive | Full FLuc ctr 67
COc1cc2nc(N(CCCN(C)C)C(=O)c3ccc(S(=O)(=O)N4CCc5ccccc5C4)cc3)sc2cc1OC	none (no result: IMP-1 inhibitor, VIM-2 inhibitor)
COc1cc(-c2cc(-c3ccc(O)cc3)nc(N)c2C#N)ccc1O	Mdm2-MdmX inh 81 | Mdm2 MdmX conf 54 | Full FLuc ctr 92
O=C(NC(NC(=S)Nc1ccccc1Cl)C(Cl)(Cl)Cl)c1cccc(Cl)c1 (configuration not stated)	Mdm2-MdmX inh 97 | Mdm2 MdmX conf 95 | Full FLuc ctr inactive
CCOC(=O)c1sc(NC(=O)CN2C(=O)c3cccc4cccc(c34)C2=O)nc1C	Mdm2-MdmX inh 73 | Mdm2 MdmX conf inactive
CCOC(=O)c1[nH]cnc1C(=O)Nc1ccc([N+](=O)[O-])cc1	none
Cn1cc(CN2CCN(c3ccc(Cl)cn3)CC2)c(-c2ccccc2F)n1	none
COc1ccc(S(=O)(=O)NC2CC2)cc1Cl	none
CCN(CC)CCCNC(=O)c1sc2ncn(CC(=O)Nc3ccc(C)c(Cl)c3)c(=O)c2c1C	Mdm2-MdmX inh 53 | Mdm2 MdmX conf inactive
CCOc1ccc(NC(=O)c2c(NC(=O)CN3CCCC3)sc3c2CCC3)cc1	none
Nc1nonc1-n1nnc(C(=O)N/N=C/c2ccco2)c1CSc1ccccc1	none
CCOC(=O)c1c(C)n(-c2ccc(C)cc2)c2ccc(OCC(O)CNCC3CCCO3)cc12 (configuration not stated)	Mdm2-MdmX inh 78.0, aSyn 5UTR inh 75.5 | Mdm2 MdmX conf 42.4 | Full FLuc ctr 61.8
CC(C)(C)c1ccc(C2CC2C(=O)N/N=C\c2ccc[nH]2)cc1 (configuration not stated)	Mdm2-MdmX inh 84 | Mdm2 MdmX conf 73 | Full FLuc ctr inactive
COc1ccc(-c2cc(=O)oc3c(C)c(OC(C)C(=O)NCc4ccccn4)ccc23)cc1 (configuration not stated)	none
COc1cc(C2c3[nH]c4ccccc4c3C[C@@H]3C(=O)N(Cc4ccco4)CC(=O)N23)cc(OC)c1OC (some centres not stated)	none
CC1=Nc2cc(C(=O)NCCN3CCOCC3)ccc2Sc2c(C)ccc(C)c21	Mdm2-MdmX inh 64.1 | Mdm2 MdmX conf 51.8 | Full FLuc ctr 46.6
